Measured values: paper PMC4234452 (Journal of Medicinal Chemistry, 2014)

Legend:
human TG1 = target: T1, human TG1 (Homo sapiens, UniProt P22735); experiment: GDH-coupled transglutaminase assay, TG1; format: biochemical
T1 sequence (P22735 63-817): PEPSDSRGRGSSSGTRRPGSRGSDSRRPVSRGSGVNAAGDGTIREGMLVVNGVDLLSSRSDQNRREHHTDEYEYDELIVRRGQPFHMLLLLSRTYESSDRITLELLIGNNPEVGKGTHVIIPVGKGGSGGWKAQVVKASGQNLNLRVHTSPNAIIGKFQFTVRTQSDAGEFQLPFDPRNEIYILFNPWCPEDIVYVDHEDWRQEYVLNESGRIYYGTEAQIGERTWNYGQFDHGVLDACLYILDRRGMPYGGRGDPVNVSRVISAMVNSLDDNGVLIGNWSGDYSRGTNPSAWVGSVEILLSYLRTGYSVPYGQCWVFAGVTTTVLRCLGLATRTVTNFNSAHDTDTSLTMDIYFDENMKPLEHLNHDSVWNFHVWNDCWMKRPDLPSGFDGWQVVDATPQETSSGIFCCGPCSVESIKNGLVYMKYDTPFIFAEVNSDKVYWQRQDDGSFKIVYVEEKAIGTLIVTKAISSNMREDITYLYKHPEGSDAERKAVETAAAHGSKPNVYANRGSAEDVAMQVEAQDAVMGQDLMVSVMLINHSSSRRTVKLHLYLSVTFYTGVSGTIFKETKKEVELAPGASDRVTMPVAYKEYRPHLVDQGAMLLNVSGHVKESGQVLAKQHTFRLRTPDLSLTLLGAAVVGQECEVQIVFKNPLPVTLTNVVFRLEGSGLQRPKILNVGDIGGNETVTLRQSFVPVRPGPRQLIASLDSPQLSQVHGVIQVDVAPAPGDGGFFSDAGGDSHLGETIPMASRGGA

TG2 = conditions: murine model of hypoxia-induced pulmonary hypertension ref 22; cited from earlier work
[1] = twice-daily, intraperitoneal, 50 mg/kg, several weeks ref 22; cited from earlier work
[2] = Plasma concentrations after pooled oral dosing to mice; format: in vivo; conditions: 50 mg/kg
How it was run: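 Test compounds given as mixtures by oral gavage (10 μL/g) at 50 mg/kg of each constituent to cohorts of five male CD-1 mice, 6−8 weeks old, fasted about 6 h. Blood was drawn into lithium-heparin tubes from the saphenous vein at 5 and 20 min, and by cardiac puncture at 60 min after CO2 euthanasia. Each compound's plasma concentration was quantified and plotted against time.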

[3] = target: T2, Human Transglutaminase 3 (TG3) (Homo sapiens, UniProt Q08188); experiment: GDH-coupled transglutaminase assay, TG3; format: biochemical; conditions: irreversible inhibition model, substrate ZQS
T2 sequence (Q08188 2-467 limits assumed): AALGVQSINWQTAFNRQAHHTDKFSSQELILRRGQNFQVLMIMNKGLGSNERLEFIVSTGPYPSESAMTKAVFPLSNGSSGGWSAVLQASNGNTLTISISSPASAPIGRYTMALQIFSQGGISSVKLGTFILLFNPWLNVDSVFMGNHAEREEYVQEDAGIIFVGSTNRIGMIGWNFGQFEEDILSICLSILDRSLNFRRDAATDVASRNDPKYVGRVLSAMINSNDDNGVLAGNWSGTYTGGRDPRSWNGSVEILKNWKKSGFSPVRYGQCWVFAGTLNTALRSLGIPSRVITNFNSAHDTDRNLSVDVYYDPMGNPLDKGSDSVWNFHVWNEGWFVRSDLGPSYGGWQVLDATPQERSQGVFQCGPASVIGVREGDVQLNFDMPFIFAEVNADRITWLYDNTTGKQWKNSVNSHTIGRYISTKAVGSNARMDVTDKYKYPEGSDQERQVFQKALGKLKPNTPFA
T2 sequence (Q08188 468-693 partner limits assumed): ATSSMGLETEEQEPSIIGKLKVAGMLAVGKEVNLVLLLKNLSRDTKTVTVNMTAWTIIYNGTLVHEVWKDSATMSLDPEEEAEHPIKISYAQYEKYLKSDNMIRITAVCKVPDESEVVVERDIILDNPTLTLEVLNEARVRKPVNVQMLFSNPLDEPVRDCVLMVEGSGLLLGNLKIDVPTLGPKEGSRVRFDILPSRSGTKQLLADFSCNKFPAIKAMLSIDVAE

human TG2 = target: T3, human TG2 (Homo sapiens, UniProt P21980, V224G); experiment: GDH-coupled transglutaminase assay, TG2; format: biochemical
T3 sequence (P21980 1-687 V224G): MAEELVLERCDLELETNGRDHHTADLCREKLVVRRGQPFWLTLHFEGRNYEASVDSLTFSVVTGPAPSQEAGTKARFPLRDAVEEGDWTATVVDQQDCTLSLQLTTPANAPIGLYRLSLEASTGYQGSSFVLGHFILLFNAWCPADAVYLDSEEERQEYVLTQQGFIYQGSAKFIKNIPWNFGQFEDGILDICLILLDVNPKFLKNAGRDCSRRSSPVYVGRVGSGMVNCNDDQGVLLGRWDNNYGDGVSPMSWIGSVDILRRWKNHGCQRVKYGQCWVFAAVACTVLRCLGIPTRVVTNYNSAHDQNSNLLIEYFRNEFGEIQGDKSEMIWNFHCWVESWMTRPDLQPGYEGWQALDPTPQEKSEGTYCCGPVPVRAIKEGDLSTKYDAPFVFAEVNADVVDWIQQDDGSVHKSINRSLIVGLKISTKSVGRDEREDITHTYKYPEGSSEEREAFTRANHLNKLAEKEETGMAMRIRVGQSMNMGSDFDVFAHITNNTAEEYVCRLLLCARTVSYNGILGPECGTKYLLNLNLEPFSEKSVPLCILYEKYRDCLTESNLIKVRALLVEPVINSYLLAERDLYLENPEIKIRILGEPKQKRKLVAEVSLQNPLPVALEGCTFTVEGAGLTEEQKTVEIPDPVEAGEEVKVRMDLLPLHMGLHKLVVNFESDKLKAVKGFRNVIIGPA

murine TG2 (mTG2) = target: T4, murine TG2 (mTG2) (Mus musculus, UniProt P21981); experiment: GDH-coupled transglutaminase assay, murine TG2; format: biochemical; conditions: irreversible inhibition model, substrate ZQG
T4 sequence (P21981 1-686): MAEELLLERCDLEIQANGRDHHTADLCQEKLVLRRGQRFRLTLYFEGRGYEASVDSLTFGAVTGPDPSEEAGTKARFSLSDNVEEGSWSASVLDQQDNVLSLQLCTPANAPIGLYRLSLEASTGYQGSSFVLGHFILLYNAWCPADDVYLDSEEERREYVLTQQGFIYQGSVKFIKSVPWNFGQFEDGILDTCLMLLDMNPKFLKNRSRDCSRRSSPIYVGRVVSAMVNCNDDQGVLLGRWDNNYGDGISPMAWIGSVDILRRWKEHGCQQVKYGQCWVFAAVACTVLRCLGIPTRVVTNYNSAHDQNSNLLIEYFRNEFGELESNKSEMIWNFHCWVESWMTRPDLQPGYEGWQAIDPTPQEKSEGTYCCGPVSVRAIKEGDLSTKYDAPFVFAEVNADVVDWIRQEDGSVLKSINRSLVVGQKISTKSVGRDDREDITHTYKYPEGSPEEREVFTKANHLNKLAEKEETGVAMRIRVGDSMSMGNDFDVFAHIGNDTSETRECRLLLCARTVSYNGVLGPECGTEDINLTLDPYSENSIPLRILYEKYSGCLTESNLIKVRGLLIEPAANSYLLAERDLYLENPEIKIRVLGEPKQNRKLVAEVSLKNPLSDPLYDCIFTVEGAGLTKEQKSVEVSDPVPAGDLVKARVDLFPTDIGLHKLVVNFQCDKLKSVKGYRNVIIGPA

| Compound | kinh/Ki TG3 [3] [M⁻¹ s⁻¹] | kinh/Ki mTG2 (murine TG2 (mTG2)) [M⁻¹ s⁻¹] | further results |
| --- | --- | --- | --- |
| O=C(NC[C@@H]1CC(Br)=NO1)[C@@H]1CCCN1C(=O)OCc1cnc2ccccc2c1 [Compound 1, (S)-Quinolin-3-ylmethyl 2-((((S)-3-Bromo-4,5-dihydroisoxazol-5-yl)methyl)carbamoyl)pyrrolidine-1-carboxylate] | < 16.7 | 138 | kinh/Ki TG1 (human TG1; irreversible inhibition model, substrate ZQS, listed as ERW1041E): 217 M⁻¹ s⁻¹; inhibitory half-life (TG2): about 12 h; tolerability [1]: well tolerated; peak plasma concentration after oral dosing [2]: 2 to 3 µg/mL; kinh/Ki TG2 (human TG2; irreversible inhibition model, substrate ZQG, listed as ERW1041E): 283 M⁻¹ s⁻¹; decrease in potency from ERW1069 to ERW1041E (human TG2; relative to ERW1069): 3–4 fold |
| O=C(NC[C@@H]1CC(Br)=NO1)[C@@H]1C[C@H](F)CN1C(=O)OCc1cnc2ccccc2c1 [Compound 4b, (2S,4S)-Quinolin-3-ylmethyl 2-((((S)-3-Bromo-4,5-dihydroisoxazol-5-yl)methyl)carbamoyl)-4-fluoropyrrolidine-1-carboxylate] | < 16.7 | 117 | – |
| O=C(NC[C@@H]1CC(Br)=NO1)[C@@H]1C[C@@H](O)CN1C(=O)OCc1cnc2ccccc2c1 [Compound 4e, (2S,4R)-Quinolin-3-ylmethyl 2-((((S)-3-Bromo-4,5-dihydroisoxazol-5-yl)methyl)carbamoyl)-4-hydroxypyrrolidine-1-carboxylate] | < 16.7 | 185 | – |
| O=C(NC[C@@H]1CC(Br)=NO1)[C@@H]1C[C@@H](c2ccccc2)CN1C(=O)OCc1cnc2ccccc2c1 [Compound 7a, (2S,4S)-Quinolin-3-ylmethyl 2-((((S)-3-Bromo-4,5-dihydroisoxazol-5-yl)methyl)carbamoyl)-4-phenylpyrrolidine-1-carboxylate] | < 16.7 | 423 | plasma levels, fold lower than that of 4b [2]: 3–4 fold |
| C#CCOC(=O)N1CCC[C@H]1C(=O)NC[C@@H]1CC(Br)=NO1 [Compound 10b, (S)-Prop-2-yn-1-yl 2-((((S)-3-Bromo-4,5-dihydroisoxazol-5-yl)methyl)carbamoyl)pyrrolidine-1-carboxylate] | – | – | selectivity for TG2 over TG1 (human TG2; from kinh/Ki): 3 fold |
| O=C(NC[C@@H]1CC(Br)=NO1)[C@@H]1CCCN1C(=O)OCc1cnc2ccccc2n1 [Compound 10l, (S)-Quinoxalin-2-ylmethyl 2-((((S)-3-Bromo-4,5-dihydroisoxazol-5-yl)methyl)carbamoyl)pyrrolidine-1-carboxylate] | – | – | selectivity for TG1 (over TG2) (human TG1; from kinh/Ki): 10 fold |
| (2S,4R)-Quinolin-3-ylmethyl 4-(Benzyloxy)-2-((((S)-3-bromo-4,5-dihydroisoxazol-5-yl)methyl)carbamoyl)pyrrolidine-1-carboxylate [Compound 5c] | < 16.7 | 258 | – |

Further lines, with some results ahead:

| kinh/Ki TG3 [3] [M⁻¹ s⁻¹] | kinh/Ki mTG2 (murine TG2 (mTG2)) [M⁻¹ s⁻¹] | Compound | further results |
| --- | --- | --- | --- |
| < 16.7 | 645 | O=C(NC[C@@H]1CC(Br)=NO1)[C@@H]1C[C@@H](c2ccc(O)cc2)CN1C(=O)OCc1cnc2ccccc2c1 [Compound 7e, (2S,4S)-Quinolin-3-ylmethyl 2-((((S)-3-Bromo-4,5-dihydroisoxazol-5-yl)methyl)carbamoyl)-4-(4-hydroxyphenyl)pyrrolidine-1-carboxylate] | plasma levels, fold lower than that of 4b [2]: 3–4 fold |
| < 16.7 | 157 | O=C(N[C@@H]1C[C@@H](C(=O)NC[C@@H]2CC(Br)=NO2)N(C(=O)OCc2cnc3ccccc3c2)C1)c1ccc(O)cc1 [Compound 9d, (2S,4R)-Quinolin-3-ylmethyl 2-((((S)-3-Bromo-4,5-dihydroisoxazol-5-yl)methyl)carbamoyl)-4-(4-hydroxybenzamido)pyrrolidine-1-carboxylate] | oral bioavailability / systemic availability (in words) [2]: much less bioavailable |
| < 16.7 | 177 | O=C(N[C@@H]1C[C@@H](C(=O)NC[C@@H]2CC(Br)=NO2)N(C(=O)OCc2cnc3ccccc3c2)C1)c1cccnc1 [Compound 9e, (2S,4R)-Quinolin-3-ylmethyl 2-((((S)-3-Bromo-4,5-dihydroisoxazol-5-yl)methyl)carbamoyl)-4-(nicotinamido)pyrrolidine-1-carboxylate] | oral bioavailability / systemic availability (in words) [2]: much less bioavailable |
